The values that follow come from ChEMBL document CHEMBL3525987, “Assessment of exposure of metabolites in preclinical species and humans at steady state from the single-dose radiolabeled absorption, distribution, metabolism, and excretion studies: a case study” (Drug Metab Dispos, 2012).

Series [1] in a line: Drug recovery in feces of human at […], po administered as single dose measured after 168 hrs by liquid scintillation counting. Conditions: in vivo. Type of series: ADME, organism-based. On the set-up: dosed compound name [14C]lixivaptan, route oral. The method, boiled down: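 Healthy male volunteers given single oral 100 mg (200 µCi) [14C]drug capsules after ≥10 h fast. Urine at 0-4, 4-8, 8-12, 12-24 h then 24-h intervals; feces as passed, to 168 h. Urine LSC; feces homogenized in water, combusted, LSC; % of dose.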

The subject of series [2] is Rattus norvegicus. Nature of the series: Total Drug recovery in male Sprague-Dawley rat at 10 mg/kg, po administered as single dose via gavage measured after 168 hrs by liquid scintillation counting. Type of series: ADME, organism-based. More on the design: dose 10 mg/kg, dosed compound name [14C]lixivaptan, route oral. As to conditions: in vivo. The method, boiled down:
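Intact rats, 3/gender, given [14C]drug as a suspension in deionized water with pluronic F68 (10 ml/kg, ~29.8 μCi/mg), fasted 18 h before dosing, fed 4 h after. Urine and feces collected at 0-8, 8-24 h, then every 24 h for 7 days. Feces homogenized, combusted and counted; urine counted by LSC in duplicate. Recovery is % of dose, including cage wash/debris.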

The nature of series [3]: Drug recovery in feces of female Sprague-Dawley rat at 10 mg/kg, po administered as single dose via gavage measured after 168 hrs by liquid scintillation counting. The format is ADME, organism-based. On the set-up: dose 10 mg/kg, dosed compound name [14C]lixivaptan, route oral. As to conditions: in vivo. The method in brief:
(§1)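 Intact SD rats (3/gender) dosed by gavage with [14C]drug 10 mg/kg (10 ml/kg, pluronic F68/water), housed in metabolism cages; urine and feces at 0-8, 8-24 h, then every 24 h to 7 days. Urine counted by LSC; feces homogenized 20% w/w in water, combusted, trapped CO2 counted; cage wash/debris included; % of dose.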

For series [4], the system named is Rattus norvegicus. Nature of the series: Drug recovery in cage wash/debris of female Sprague-Dawley rat at 10 mg/kg, po administered as single dose via gavage measured after 168 hrs by liquid scintillation counting. More on the design: dose 10 mg/kg, dosed compound name [14C]lixivaptan, route oral. The format is ADME, organism-based. Conditions: in vivo. The method, boiled down: as §1

The test system of series [5] is Rattus norvegicus. Put plainly: Total drug recovery in bile duct-cannulated male Sprague-Dawley rat at 10 mg/kg, po administered as single dose via gavage measured from 0 to 48 hrs by liquid scintillation counting. Type of series: ADME, organism-based. More on the design: dose 10 mg/kg, dosed compound name [14C]lixivaptan, route oral. Conditions: in vivo. The method, boiled down: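 Male BDC rats (n=5) given oral [14C]drug as a suspension in deionized water with pluronic F68 (10 ml/kg). Drinking water supplemented with bile salts, NaCl and KCl. Bile collected on wet ice at 0-4, 4-8, 8-24 and 24-48 h. Duplicate aliquots counted by LSC; recovery expressed as % of dose in bile.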

Series [6] is described as follows: Drug recovery in bile of bile duct-cannulated female Sprague-Dawley rat at 10 mg/kg, po administered as single dose via gavage measured 0 to 48 hrs by liquid scintillation counting. Conditions: in vivo. More on the design: dose 10 mg/kg, dosed compound name [14C]lixivaptan, route oral. The format is ADME, organism-based. The method, boiled down: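 Bile-duct cannulated SD rats (n=5) got single gavage of [14C]drug 10 mg/kg as pluronic F68/water suspension. Bile collected on wet ice at 0-4, 4-8, 8-24, 24-48 h; drinking water supplemented with bile salts and electrolytes. Duplicate aliquots counted by liquid scintillation; expressed as % of dose.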

Series [7] concerns Homo sapiens. Nature of the series: AUC in human at 100 mg, po qd for 7 days. Type of series: ADME, organism-based, Plasma. More on the design: dosed compound name [14C]lixivaptan. As to conditions: in vivo, 168 h.
Series [8] has as its system Canis familiaris. Put plainly: Drug recovery in cage wash/debris of male beagle dog at 10 mg/kg, po administered as single dose via gavage measured after 168 hrs by liquid scintillation counting. Type of series: ADME, organism-based, Canis lupus familiaris. Conditions: in vivo. On the set-up: dose 10 mg/kg, dosed compound name [14C]lixivaptan, route oral. The method in brief: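 Four male beagles got 10 mg/kg (2 ml/kg) [14C]drug suspension (5.0 mg/ml, pluronic F68/water, 1.04 µCi/mg) by gavage. Urine and feces collected over dry ice at 0-8, 8-24 h, then every 24 h to 7 days; urine by LSC, fecal homogenates combusted then LSC; cage wash/debris included; % of dose.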

Series [9] concerns Homo sapiens. Nature of the series: Cmax as total radioactivity in human plasma at 100 mg, po administered as single dose by LC-MS/MS analysis. Conditions: in vivo. Type of series: ADME, organism-based. More on the design: dose 100 mg, route oral, dosed compound name [14C]lixivaptan. The method in brief: (§2)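 Fasted healthy males took one oral 100 mg (200 µCi) [14C]lixivaptan dose. Plasma was drawn from predose to 144 h. Total radioactivity was measured by LSC and converted to ng-equiv/ml via the dose specific activity; lixivaptan by validated LC-MS/MS. Noncompartmental analysis: Cmax observed; kel by log-linear regression; AUC0-t by linear trapezoid; extrapolation as Cest/kel.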

Series [10] relates to Homo sapiens. Nature of the series: AUC(0 to t) as total radioactivity in human plasma at 100 mg, po administered as single dose by LC-MS/MS analysis. Conditions: in vivo. The format is ADME, organism-based. On the set-up: dosed compound name [14C]lixivaptan. The method in brief: as §2
In series [11] the test system is Rattus norvegicus. Nature of the series: Tmax as total radioactivity in male Sprague-Dawley rat plasma at 10 mg/kg, po administered as single dose via gavage by LC-MS/MS analysis. Type of series: ADME, organism-based. On the set-up: dose 10 mg/kg, dosed compound name [14C]lixivaptan, route oral. As to conditions: in vivo. The method, boiled down:
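Jugular-vein cannulated SD rats (5/gender) given gavage [14C]drug 10 mg/kg in pluronic F68/water; K2EDTA blood 0.25-168 h with donor blood replacement. Parent by validated LC-MS/MS, radioactivity by LSC; Tmax observed; t1/2 = 0.693/kel by terminal log-linear regression.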

Series [12] deals with Rattus norvegicus. Nature of the series: AUC(0 to infinity) as total radioactivity in male Sprague-Dawley rat plasma at 10 mg/kg, po administered as single dose via gavage […]. Type of series: ADME, organism-based. More on the design: time infinity, dose 10 mg/kg, dosed compound name [14C]lixivaptan, route oral. As to conditions: in vivo. The method, boiled down: (§3)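 Jugular-cannulated Sprague-Dawley rats (5/gender) were fasted 18 h and gavaged once with 10 mg/kg [14C]lixivaptan suspended in water/pluronic F68. K2EDTA blood was taken at 0.25–168 h, with donor blood replaced from 1 h on. Total radioactivity was read by LSC (ng-equiv/ml) and parent by validated LC-MS/MS. Noncompartmental Cmax, log-linear kel and trapezoidal AUC followed.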

In series [13] the test system is Rattus norvegicus. Put plainly: AUC(0 to t) as total radioactivity in female Sprague-Dawley rat plasma at 10 mg/kg, po administered as single dose via gavage by LC-MS/MS analysis. The format is ADME, organism-based. On the set-up: dose 10 mg/kg, dosed compound name [14C]lixivaptan, route oral. As to conditions: in vivo. The method in brief:
as §3

The subject of series [14] is Homo sapiens. Nature of the series: Drug level in human plasma at 100 mg, po administered as single dose measured after 8 hrs by liquid scintillation counting. Type of series: ADME, organism-based. More on the design: dosed compound name [14C]lixivaptan. As to conditions: in vivo. The method in brief:
(§4)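 Healthy male volunteers fasted ≥10 h, given single oral 100 mg (200 µCi) [14C]drug as two 50-mg capsules with 250 ml water. Plasma (from ~50 ml blood) at 0.5, 2, 4, 8, 12, 24, 36 h, profiled per subject. Acetonitrile extraction, C18 radio-HPLC with 0.2% formic acid acetonitrile/water gradient, on-line radioactivity detection as % plasma radioactivity; ng-equiv/ml from % × total radioactivity.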

The subject of series [15] is Homo sapiens. Put plainly: Drug level in human plasma at 100 mg, po administered as single dose measured after 36 hrs by liquid scintillation counting. The format is ADME, organism-based. More on the design: dosed compound name [14C]lixivaptan. Conditions: in vivo. The method in brief:
as §4

The subject of series [16] is Rattus norvegicus. Nature of the series: Drug level in female Sprague-Dawley rat plasma at 10 mg/kg, po administered as single dose via gavage measured after 1 hr by liquid scintillation counting. The format is ADME, organism-based. More on the design: dose 10 mg/kg, dosed compound name [14C]lixivaptan, route oral. Conditions: in vivo. The method in brief:
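Sprague-Dawley rats (9/gender) were fasted 18 h and gavaged once with [14C]lixivaptan at 10 mg/kg (10 ml/kg), about 29.8 µCi/mg, suspended in deionized water with pluronic F68. Plasma came by cardiac puncture under isoflurane at 1, 8 and 24 h (3/gender/time) and was extracted twice with 2 volumes of acetonitrile. C18 radio-HPLC with a flow scintillation detector gave percent of plasma radioactivity per peak.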

Series [17] has as its system Canis familiaris. Put plainly: Drug level in beagle dog plasma at 10 mg/kg, po administered as single dose measured after 2 hrs by liquid scintillation counting. Type of series: ADME, organism-based, Canis lupus familiaris. More on the design: dose 10 mg/kg, dosed compound name [14C]lixivaptan, route oral. As to conditions: in vivo. The method in brief:
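Four male beagles fasted 18 h were gavaged once with [14C]lixivaptan at 10 mg/kg (2 ml/kg). The 5.0 mg/ml suspension was in deionized water with pluronic F68 (1.04 µCi/mg). Jugular K2EDTA plasma was taken at 2, 8 and 24 h and extracted twice with 2 volumes of acetonitrile. Profiling used C18 radio-HPLC (ammonium formate/acetonitrile gradient) with on-line flow scintillation detection. Each peak is reported as percent of plasma radioactivity.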

The Tmax is the time from dosing to the highest level.

With `Cc1ccc(F)cc1[14C](=O)Nc1ccc(C(=O)N2Cc3cccn3Cc3ccccc32)c(Cl)c1`, the Radiolabel recovery in series [1] was 63.7%; in [2], 99%; in [3] it was 92%; in [4], 3.51%; in [5], 65.4%; in [6], 70.5%. This compound gave a Radiolabel recovery in series [8] of 4.9%. Besides, the results for the AUC in [7] and in series [12] were 1860 ng.Eq.hr/ml and 67100 ng.Eq.hr/ml, respectively. Moreover, the Cmax in series [9] was determined as 1770 ngequiv/ml. Moreover, the figures for the AUCt in series [10] and in series [13] were 24700 ng.Eq.hr/ml and 36700 ng.Eq.hr/ml, respectively. The Tmax in series [11] is 3.2 h. The Compound recovery turned out to be 6.7% in [14], 3.6% in [15], 29.9% in series [16] and 21.2% in [17].
